In ChEMBL document CHEMBL3817762, “Monoacidic Inhibitors of the Kelch-like ECH-Associated Protein 1: Nuclear Factor Erythroid 2-Related Factor 2 (KEAP1:NRF2) Protein-Protein Interaction with High Cell Potency Identified by Fragment-Based Discovery” (J Med Chem, 2016) one finds concentration and bioavailability data, which are given here for 1 compound.

Holding throughout (type): ADME, organism-based
Series [1] can be described thus: Drug level in Han Wistar rat blood at 35 umol/kg, iv dosed up to 6 hrs infusions by LC-MS/MS analysis. The note with it: whole blood, read-out: Drug uptake. In short, it runs like this: (§1)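 Han Wistar rats (250-300 g, n=8/group) received the compound by IV infusion over 6 h at 10, 35 or 50 µmol/kg. Blood concentration was taken as the steady-state level over the 6 h infusion period.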

The nature of series [2]: Drug level in Han Wistar rat blood at 10 umol/kg, iv dosed up to 6 hrs infusions by LC-MS/MS analysis. The note with it: whole blood, read-out: Drug uptake. The gist of the method:
as §1

A short description of series [3]: Drug level in Han Wistar rat blood at 50 umol/kg, iv dosed up to 6 hrs infusions by LC-MS/MS analysis. The note with it: whole blood, read-out: Drug uptake. In short, it runs like this: as §1
A short description of series [4]: Systemic oral bioavailability in Han Wistar rat at 2 mg/kg after 24 hrs by LC-MS/MS analysis. The note with it: in vivo. The gist of the method:
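Han Wistar rats (n=3) were dosed IV and PO in a crossover design with a two-day washout. Blood was sampled over 24 h and analysed by LC/MS/MS.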

What is called bioavailability is dose-corrected exposure relative to a reference, in per cent. A lower bioavailability goes with little systemic uptake.

Structures are written as SMILES.

With `COc1cc([C@@H](CC(=O)O)c2ccc(C)c(CN3C[C@@H](C)Oc4ccccc4S3(=O)=O)c2)cc2nnn(C)c12`, the concentration at 6 h in series [1] worked out at 946 nM; in series [2], 407 nM; in series [3], 1440 nM. The compound further had a bioavailability in series [4] of 7%.
